Experimental data of several laboratories.
Lines come from different studies, so protocols differ.
mraY: mraY (Staphylococcus aureus, UniProt Q2FZ93)
DCLK3: Serine/threonine-protein kinase DCLK3 (DCLK3, Homo sapiens, UniProt Q9C098)

Cc1cc(-c2ccnc3[nH]cc(F)c23)cc(F)c1[C@@]1(O)[C@H](C)CN(C2CCS(=O)(=O)CC2)C[C@@H]1C — remaining activity (Rho-associated protein kinase 1 (ROCK1, Homo sapiens, UniProt Q13464); enzyme activity, inhibitor; 15 nM): 31.3%
CCCCCCC#Cc1cncc(-c2nnc(SCc3ccc([N+](=O)[O-])o3)n2CCO)c1 — inhibition (mraY; cell-free assay, inhibitor; 250 µM): 61%
NC/C(=C\F)COc1cccc(Cn2c(=S)[nH]c(=O)c3[nH]cnc32)c1 — inhibition (Melatonin receptor type 1A (MTNR1A, Homo sapiens, UniProt P48039); ligand displacement, radioligand; 10 µM): < 50%
CCCCCCC#Cc1cncc(-c2nnc(SCc3ccc(Cl)cc3)n2CCCN)c1 — inhibition (mraY; cell-free assay, inhibitor; 250 µM): 34%
C[C@]1(O)CCCN(c2nc(Nc3ccc(S(=O)(=O)N[C@H]4CC[C@H](CN5CCN(c6ccc(C7CCC(=O)NC7=O)cc6F)CC5)CC4)cc3Cl)ncc2C(F)(F)F)C1 (stereo partly shown) — remaining binding (Aurora kinase C (AURKC, Homo sapiens, UniProt Q9UQB9); binding, competition with immobilised ligand; 1 µM): 99%
CCCCC(=O)Nc1ccc(-c2ccc3ncn(CCC)c(=O)c3c2)cn1 — remaining binding (Atypical kinase COQ8B, mitochondrial (COQ8B, Homo sapiens, UniProt Q96D53); binding, competition with immobilised ligand; 0.5 µM): 99%
CCN1/C(=C/C(C)=O)Sc2ccc(F)cc21 — inhibition (B2 bradykinin receptor (BDKRB2, Homo sapiens, UniProt P30411); ligand displacement, radioligand; 10 µM): 0%
COc1ccc2oc(-c3ccc4nc(N)oc4c3)c/c(=N\c3ccccc3NC(=O)CCN)c2c1 — remaining binding (Testis-specific serine/threonine-protein kinase 1 (TSSK1B, Homo sapiens, UniProt Q9BXA7); binding; 1 µM): 100%
Cc1cc(S(=O)(=O)N[C@H]2CC[C@H](CN3CCN(c4ccc(C5CCC(=O)NC5=O)cc4F)CC3)CC2)ccc1Nc1ncc(C(F)(F)F)c(N2CCC[C@](C)(O)C2)n1 (stereo partly shown) — remaining binding (DCLK3; binding, competition with immobilised ligand; 1 µM): 28%
CCCCCCC#Cc1cncc(-c2nnc(SC[C@H]3O[C@@H](n4ccc(=O)[nH]c4=O)[C@H](O)[C@@H]3O)n2CCO)c1 — inhibition (mraY; cell-free assay, inhibitor; 250 µM): 22%
C1=C/COCc2cc(ccc2OCCN2CCCC2)Nc2nccc(n2)-c2cccc(c2)COC/1 — remaining binding (Activin receptor type-2B (ACVR2B, Homo sapiens, UniProt Q13705); binding; 0.1 µM): 63%
C[C@H](NC(=O)C(=O)Nc1ccccc1C(C)(C)C)C(=O)N[C@@H](CC(=O)O)C(=O)COc1c(F)c(F)cc(F)c1F — kinact/KI (Caspase-4 (CASP4, Homo sapiens, UniProt P49662); enzyme activity, inhibitor): 19200 M⁻¹ s⁻¹
Cc1n[nH]c2ccc3nc(-c4ccc(C(=O)NCCN(C)C)cc4F)c4c(c3c12)CCCC4 — remaining activity (Receptor-type tyrosine-protein kinase FLT3 (FLT3, Homo sapiens, UniProt P36888, ITD); enzyme activity, inhibitor, radiometric; 0.5 µM): 13%
CCCCCCC#Cc1cncc(-c2nnc(SCc3ccc([N+](=O)[O-])o3)n2CCCN)c1 — inhibition (mraY; cell-free assay, inhibitor; 250 µM): 71%
CSCC[C@H](NC(C)=O)C(=O)N[C@@H](CC(=O)O)C(=O)N[C@@H](Cc1ccccc1)C(N)=O — Emax (Gastrin/cholecystokinin type B receptor (CCKBR, Homo sapiens, UniProt P32239); β-arrestin recruitment, agonist; HTLA): 38.1%
C[C@]1(O)CCCN(c2nc(Nc3ccc(S(=O)(=O)N[C@H]4CC[C@H](CN5CCN(c6ccc(C7CCC(=O)NC7=O)cc6F)CC5)CC4)cc3F)ncc2C(F)(F)F)C1 (stereo partly shown) — remaining binding (DCLK3; binding, competition with immobilised ligand; 1 µM): 43%
